Tests used:
Format in all cases: functional
SF-268 = assay: Growth inhibition of human SF268 cells at 10 uM after 48 hrs by SRB assay; settings: SF-268, 48 h, read-out: GI
Method in brief: (§1)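 NCI-60 primary one-dose screen run at the US NCI, with human tumour lines from nine cancer types. Compound added once at 10^-5 M, followed by 48 h incubation. End point was sulforhodamine B protein staining read spectrophotometrically. Result given as percent growth of treated cells against untreated controls, reported as % growth inhibition.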

CCRF-CEM = assay: Growth inhibition of human CCRF-CEM cells at 10 uM after 48 hrs by SRB assay; settings: read-out: GI
Method in brief: (§2)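 NCI primary one-dose screen. A single concentration of 10^-5 M was added to the cell culture, followed by 48 h incubation and an SRB protein-dye endpoint read spectrophotometrically. Results are growth percentage relative to untreated control cells, reported as % growth inhibition.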

[1] = Growth inhibition of human OVCAR8 cells at 10 uM after 48 hrs by SRB assay; settings: OVCAR-8, 48 h, read-out: GI; method in brief: as §1
[2] = Growth inhibition of human OVCAR3 cells at 10 uM after 48 hrs by SRB assay; settings: OVCAR-3, 48 h, read-out: GI; method in brief: as §1
NCI-H522 = assay: Growth inhibition of human NCI-H522 cells at 10 uM after 48 hrs by SRB assay; settings: NCI-H522, 48 h, read-out: GI; method in brief: as §1
CAKI-1 = assay: Growth inhibition of human CAKI-1 cells at 10 uM after 48 hrs by SRB assay; settings: CAKI-1, 48 h, read-out: GI; method in brief: as §2
[3] = Growth inhibition of human Hs578T cells at 10 uM after 48 hrs by SRB assay; settings: Hs-578T, read-out: GI; method in brief: as §1
NCI-H460 = assay: Growth inhibition of human NCI-H460 cells at 10 uM after 48 hrs by SRB assay; settings: NCI-H460, 48 h, read-out: GI; method in brief: as §1
RPMI-8226 = assay: Growth inhibition of human RPMI8226 cells at 10 uM after 48 hrs by SRB assay; settings: RPMI-8226, 48 h, read-out: GI; method in brief: as §1
[4] = Growth inhibition of human BT549 cells at 10 uM after 48 hrs by SRB assay; settings: BT-549, 48 h, read-out: GI; method in brief: as §2
DU-145 = assay: Growth inhibition of human DU145 cells at 10 uM after 48 hrs by SRB assay; settings: DU-145, 48 h, read-out: GI; method in brief: as §1
HCT-116 = assay: Growth inhibition of human HCT116 cells at 10 uM after 48 hrs by SRB assay; settings: HCT-116, 48 h, read-out: GI; method in brief: as §1
SK-MEL-2 = assay: Growth inhibition of human SK-MEL-2 cells at 10 uM after 48 hrs by SRB assay; settings: SK-MEL-2, 48 h, read-out: GI; method in brief: as §1
SN12C = assay: Growth inhibition of human SN12C cells at 10 uM after 48 hrs by SRB assay; settings: read-out: GI; method in brief: as §1
[5] = Growth inhibition of human OVCAR5 cells at 10 uM after 48 hrs by SRB assay; settings: OVCAR-5, 48 h, read-out: GI; method in brief: as §1
TK-10 = assay: Growth inhibition of human TK10 cells at 10 uM after 48 hrs by SRB assay; settings: TK-10, 48 h, read-out: GI; method in brief: as §1
M14 = assay: Growth inhibition of human M14 cells at 10 uM after 48 hrs by SRB assay; settings: M14, 48 h, read-out: GI; method in brief: as §1
[6] = Growth inhibition of human UACC62 cells at 10 uM after 48 hrs by SRB assay; settings: UACC-62, 48 h, read-out: GI; method in brief: as §1
ACHN = assay: Growth inhibition of human ACHN cells at 10 uM after 48 hrs by SRB assay; settings: read-out: GI; method in brief: as §2
MCF7 = assay: Growth inhibition of human MCF7 cells at 10 uM after 48 hrs by SRB assay; settings: MCF7, 48 h, read-out: GI; method in brief: as §1
786-0 = assay: Growth inhibition of human 786-0 cells at 10 uM after 48 hrs by SRB assay; settings: 786-0, 48 h, read-out: GI; method in brief: as §2
Malme-3M = assay: Growth inhibition of human MALME-3M cells at 10 uM after 48 hrs by SRB assay; settings: read-out: GI; method in brief: as §1
PC-3 = assay: Growth inhibition of human PC3 cells at 10 uM after 48 hrs by SRB assay; settings: PC-3, 48 h, read-out: GI; method in brief: as §1
KM12 = assay: Growth inhibition of human KM12 cells at 10 uM after 48 hrs by SRB assay; settings: KM12, 48 h, read-out: GI; method in brief: as §1
MDA-MB-435 = assay: Growth inhibition of human MDA-MB-435 cells at 10 uM after 48 hrs by SRB assay; settings: MDA-MB-435, 48 h, read-out: GI; method in brief: as §1
SK-MEL-28 = assay: Growth inhibition of human SK-MEL-28 cells at 10 uM after 48 hrs by SRB assay; settings: SK-MEL-28, 48 h, read-out: GI; method in brief: as §1
HOP-62 = assay: Growth inhibition of human HOP62 cells at 10 uM after 48 hrs by SRB assay; settings: HOP-62, 48 h, read-out: GI; method in brief: as §1
[7] = Growth inhibition of human HOP92 cells at 10 uM after 48 hrs by SRB assay; settings: HOP-92, 48 h, read-out: GI; method in brief: as §1
[8] = Growth inhibition of human UO31 cells at 10 uM after 48 hrs by SRB assay; settings: UO-31, 48 h, read-out: GI; method in brief: as §1
SW-620 = assay: Growth inhibition of human SW620 cells at 10 uM after 48 hrs by SRB assay; settings: SW-620, 48 h, read-out: GI; method in brief: as §1
NCI-H23 = assay: Growth inhibition of human NCI-H23 cells at 10 uM after 48 hrs by SRB assay; settings: NCI-H23, 48 h, read-out: GI; method in brief: as §1
U-251 = assay: Growth inhibition of human U251 cells at 10 uM after 48 hrs by SRB assay; settings: U-251, 48 h, read-out: GI; method in brief: as §1
COLO 205 = assay: Growth inhibition of human COLO205 cells at 10 uM after 48 hrs by SRB assay; settings: COLO 205, 48 h, read-out: GI; method in brief: as §2
[9] = Growth inhibition of human NCI-ADR-RES cells at 10 uM after 48 hrs by SRB assay; settings: read-out: GI; method in brief: as §1
SNB-75 = assay: Growth inhibition of human SNB75 cells at 10 uM after 48 hrs by SRB assay; settings: SNB-75, 48 h, read-out: GI; method in brief: as §1
HT-29 = assay: Growth inhibition of human HT-29 cells at 10 uM after 48 hrs by SRB assay; settings: HT-29, 48 h, read-out: GI; method in brief: as §1
A498 = assay: Growth inhibition of human A498 cells at 10 uM after 48 hrs by SRB assay; settings: A498, 48 h, read-out: GI; method in brief: as §2
[10] = Growth inhibition of human HCT15 cells at 10 uM after 48 hrs by SRB assay; settings: HCT-15, 48 h, read-out: GI; method in brief: as §1

SMILES	inhibition of growth at 10 µM (SF-268) [%]	inhibition of growth at 10 µM (CCRF-CEM) [%]	inhibition of growth at 10 µM [1] [%]	inhibition of growth at 10 µM [2] [%]	inhibition of growth at 10 µM (NCI-H522) [%]	inhibition of growth at 10 µM (CAKI-1) [%]	inhibition of growth at 10 µM [3] [%]	inhibition of growth at 10 µM (NCI-H460) [%]	inhibition of growth at 10 µM (RPMI-8226) [%]	inhibition of growth at 10 µM [4] [%]	inhibition of growth at 10 µM (DU-145) [%]	inhibition of growth at 10 µM (HCT-116) [%]	inhibition of growth at 10 µM (SK-MEL-2) [%]	inhibition of growth at 10 µM (SN12C) [%]	inhibition of growth at 10 µM [5] [%]	inhibition of growth at 10 µM (TK-10) [%]	inhibition of growth at 10 µM (M14) [%]	inhibition of growth at 10 µM [6] [%]	inhibition of growth at 10 µM (ACHN) [%]	inhibition of growth at 10 µM (MCF7) [%]	further results
Cc1ccc(-c2nc3ccc(Cl)cc3c(=O)n2NC(=O)CN)cc1	< 10	14	< 10	< 10	< 10	14	< 10	< 10	< 10	< 10	< 10	11	< 10	< 10	11	< 10	11	< 10	14	12	inhibition of growth at 10 µM (786-0): < 10%; inhibition of growth at 10 µM (Malme-3M): < 10%; inhibition of growth at 10 µM (PC-3): < 10%; inhibition of growth at 10 µM (KM12): < 10%; inhibition of growth at 10 µM (MDA-MB-435): < 10%; inhibition of growth at 10 µM (SK-MEL-28): < 10%; inhibition of growth at 10 µM (HOP-62): 15%; inhibition of growth at 10 µM [7]: < 10%; inhibition of growth at 10 µM [8]: 11%; inhibition of growth at 10 µM (SW-620): < 10%; inhibition of growth at 10 µM (NCI-H23): < 10%; inhibition of growth at 10 µM (U-251): < 10%; inhibition of growth at 10 µM (COLO 205): < 10%; inhibition of growth at 10 µM [9]: < 10%; inhibition of growth at 10 µM (SNB-75): 15%; inhibition of growth at 10 µM (HT-29): 12%
Cc1ccc(C2=Nc3ccc(Cl)cc3C3=NNCC(=O)NN23)cc1	< 10	< 10	< 10	< 10	< 10	14	< 10	< 10	< 10	< 10	< 10	< 10	< 10	< 10	< 10	< 10	< 10	< 10	< 10	< 10	inhibition of growth at 10 µM (786-0): < 10%; inhibition of growth at 10 µM (Malme-3M): < 10%; inhibition of growth at 10 µM (PC-3): < 10%; inhibition of growth at 10 µM (A498): 34%; inhibition of growth at 10 µM (KM12): < 10%; inhibition of growth at 10 µM [10]: < 10%; inhibition of growth at 10 µM (MDA-MB-435): < 10%; inhibition of growth at 10 µM (SK-MEL-28): < 10%; inhibition of growth at 10 µM (HOP-62): < 10%; inhibition of growth at 10 µM [7]: < 10%; inhibition of growth at 10 µM [8]: 18%; inhibition of growth at 10 µM (SW-620): < 10%; inhibition of growth at 10 µM (NCI-H23): < 10%; inhibition of growth at 10 µM (U-251): < 10%; inhibition of growth at 10 µM (COLO 205): < 10%; inhibition of growth at 10 µM [9]: < 10%; inhibition of growth at 10 µM (SNB-75): < 10%; inhibition of growth at 10 µM (HT-29): < 10%

Source: ChEMBL document CHEMBL3259728, “Design, synthesis and biological evaluation of some novel substituted quinazolines as antitumor agents” (2014)
